# Data as given in the RNAGym collection of RNA variant scans (doi:10.1126/science.aae0568).
# Variants at the floor of the assay were thinned out.
# B1: tRNA (parent)
# chain: GUUCCGUUGGCGUAAUGGUAACGCGUCUCCCUCCUAAGGAGAAGACUGCGGGUUCGAGUCCCGUACGGAACG
# Variants of: B1
# Experiment: yeast fitness relative to wild type (ratio to wild type); higher = fitter; tRNA-Arg(CCU), competitive growth, 37 C, YPD
# Outline: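 Gene amplicons from the start population and from each of six end populations were read by 100-nucleotide paired-end sequencing. Those end populations came from pooled Saccharomyces cerevisiae strains carrying tRNA-Arg(CCU) gene variants at the native locus, competed in YPD at 37°C for 24 hours. Fitness relative to wild type was worked out from changes in genotype frequencies. Genotypes needed ≥ 100 starting reads, and estimates < 0.5 were set to 0.5.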
row,Variant,yeast fitness
1,C4G A21C C27A U28G,0.614
2,C4A U16G G52C U64A,≤ 0.5
3,C4G A20U C66U,≤ 0.5
4,C4G C11A C46G,0.693
5,C4G A15U G18C G23C C24G G56C A70G,0.586
6,C4G A14G C24U U32G A43G C66U,≤ 0.5
7,C4G A36G G48A,0.533
8,C4G C5U A37G C62U,≤ 0.5
9,C4G C11A A14C,≤ 0.5
10,C4G C5U U35C A37U C61A,≤ 0.5
11,C4G A21G C22U U28A U35C,≤ 0.5
12,C4G A36U G58A,≤ 0.5
13,C4G C11A A42U,≤ 0.5
14,C4A U13A A14C A43U,0.601
15,C4G A45U C62U G68A,≤ 0.5
16,C4G A14G U26C A36G A37C G51C,≤ 0.5
17,C4A U8A G12C U19C C30U U47A A65U,≤ 0.5
18,C4G C11G C46U U59C C62G A65U,≤ 0.5
19,C4A U28C G56A C61U,≤ 0.5
20,C4G A37C G38A G63A,≤ 0.5
21,C4A U7C C27U U53A,≤ 0.5
22,C4G A20U G58C,≤ 0.5
23,C4A U28A,0.761
24,C4G A40G A45U,≤ 0.5

row,Variant,yeast fitness
1,C4A U32C G67A,0.655
2,C4G C5G C34G,≤ 0.5
3,C4G A14U C30U G48C,≤ 0.5
4,C4G A21C C49A A65G,≤ 0.5
5,C4G A15U A37U,0.541
6,C4G A40U A42C A57G C62G,≤ 0.5
7,C4A U26G G44C G58A U59C G68C,≤ 0.5
8,C4A U16C C27G A42G U53A,≤ 0.5
9,C4G C11G A20G A36U G63A A65U C66U,≤ 0.5
10,C4A U28A C31G A40U A65U G68C,≤ 0.5
11,C4G A15U G18C G23C C24G G56C,≤ 0.5
12,C4G C11A G17A A20G C27U A43U C49G C60U,≤ 0.5
13,C4G C11A A14C C33G A36C A37C A42C A65U,≤ 0.5
14,C4G A20U G67A,≤ 0.5
15,C4G A14U C34U,0.591
16,C4G C11U A14G U32C,≤ 0.5
17,C4G A15G G23A C34G G68A,≤ 0.5
18,C4G A14U C66U,≤ 0.5
19,C4A U19G C31G A45C C46G G56C G63A U64C G67C,≤ 0.5
20,C4G A20U A57U C66U,≤ 0.5
21,C4A U7C G41A C49A,0.504
22,C4G C5G C29U G50C U59A,≤ 0.5
23,C4G A14G G63A,≤ 0.5
24,C4G A14G C33U,≤ 0.5

row,Variant,yeast fitness
1,C4G C5U C49A G56A G63C G68A,≤ 0.5
2,C4G A21G A45U C49U C60A,≤ 0.5
3,C4G C22A U35A,≤ 0.5
4,C4G C5U U13A A42U C61U,≤ 0.5
5,C4G C5G A14U C46G A69U,≤ 0.5
6,C4A U13A C30A U32C C61G G68C,≤ 0.5
7,C4G C22A C55G,≤ 0.5
8,C4G C11G U26A A65G,≤ 0.5
9,C4G C11U C49U,0.562
10,C4G A20U G25A,≤ 0.5
11,C4A U35C,0.834
12,C4G A65C,0.733
13,C4G A20U A43C G50A,≤ 0.5
14,C4G C5G A14U A20C C34G A37C C49U,0.559
15,C4G C5U A36G U54C A69C,≤ 0.5
16,C4A U16A C29G C55U C66U,≤ 0.5
17,C4G C11A U19C G23C,0.524
18,C4G A20U C31G,0.555
19,C4A U7C A15G C30A A57C,≤ 0.5
20,C4A U26G C66U,≤ 0.5
21,C4A U32A,0.876
22,C4G C5U A65G A70C,≤ 0.5
23,C4G C11U A36G,0.57
24,C4G A40C,0.811

row,Variant,yeast fitness
1,C4G A21U A36C C61A,0.615
2,C4G C5U G12C,≤ 0.5
3,C4G A37U G51A G52C U59C,≤ 0.5
4,C4A U8A C24U G44A A70C,≤ 0.5
5,C4G A14C G25C,0.8
6,C4G A15U C34G A36C,≤ 0.5
7,C4G A43C A45G,0.629
8,C4G A14G G68A,0.59
9,C4A U13C G23C C34G A40G A45G U53C U64A,≤ 0.5
10,C4A U19A,0.854
11,C4A U19G,0.742
12,C4A U53C,0.691
13,C4G C22A C66U,≤ 0.5
14,C4G C11U A14G,0.556
15,C4G A45C,0.767
16,C4G C5G G10A G18A A42C,≤ 0.5
17,C4G C5U A42G A45U C66U,≤ 0.5
18,C4A U32C C66U,0.707
19,C4G C5U C22G,≤ 0.5
20,C4G A14G A37U G38A A70U,0.628
21,C4G A21C C30A G51A,0.747
22,C4G C11U,0.967
23,C4G C11G,0.623
24,C4G A40U C62A,0.638

row,Variant,yeast fitness
1,C4G A20U C29G C31A G38A,≤ 0.5
2,C4G A14G A37U G38A G63C,≤ 0.5
3,C4G C5U U16A C34A G68C,0.508
4,C4G A15C U19A,≤ 0.5
5,C4G A40G G48A G56C,≤ 0.5
6,C4A U26G G44C G58A,0.535
7,C4G C5G A20G A21U C34G C46A C61A,≤ 0.5
8,C4G A20U C60U A70U,0.651
9,C4G C11G C29A C30U,≤ 0.5
10,C4A U19G A45G C46U,≤ 0.5
11,C4G A15G C29A C34U C66G,≤ 0.5
12,C4G A14C A20C A40G G44C U53C C55A A65U,≤ 0.5
13,C4A U26A C34G G38A G68C,≤ 0.5
14,C4G A21U C33U A42G A57U,0.683
15,C4G A42U G48A,0.575
16,C4G A42G A45U,0.67
17,C4G A43G,0.729
18,C4G A43U,0.856
19,C4G C11G C55U A70G,≤ 0.5
20,C4G C11G A36G C55U C61A,0.52
21,C4G A37G G51A A57G,0.523
22,C4G A20U C31G A65U,≤ 0.5
23,C4G C5A C24U,≤ 0.5
24,C4G C5U C11A C46A U47A U53A,0.566

row,Variant,yeast fitness
1,C4G C5A C27A,0.641
2,C4G A37C,0.773
3,C4A U16C G17A A69U,≤ 0.5
4,C4G A20U G41A A57C,≤ 0.5
5,C4G A43C C61A,0.551
6,C4G C11A U35A C49G,0.526
7,C4G C5G U8C G23C C29U A45U G68A,0.59
8,C4A U16A A43C,≤ 0.5
9,C4G C5U G23A C55A C61A,≤ 0.5
10,C4G C11G G52A C55U C61A,≤ 0.5
11,C4G C5G U26C A43G,≤ 0.5
12,C4G A21C C22U,0.626
13,C4G A70U,0.806
14,C4G A70C,1.08
15,C4G A70G,0.909
16,C4G A14G G44C U47A,≤ 0.5
17,C4A U16G C22U G23U A42C G50C G63C G68C,0.604
18,C4A U7A U59A,≤ 0.5
19,C4G A45U C49U A65U,≤ 0.5
20,C4G A20G,0.966
21,C4G A20C,0.8
22,C4G A20U,0.659
23,C4G C11A C30G C61G,≤ 0.5
24,C4G A20G C27A C46U A65U,≤ 0.5

row,Variant,yeast fitness
1,C4G A15G A37U A40C G48A G50C,0.515
2,C4A U13G A40G A45U U47A,≤ 0.5
3,C4A U54C U59A,0.542
4,C4A U16A U32C C62U A70U,≤ 0.5
5,C4G A42C,0.78
6,C4G A42G,0.897
7,C4A U13C C30U A40G C55A G63C A65C,≤ 0.5
8,C4G C5U G44C G67U,≤ 0.5
9,C4G C11A C30G A65G C66U,≤ 0.5
10,C4G A14C C31U U35A U47G,≤ 0.5
11,C4G A45U C49U,0.502
12,C4A U7C A45C C61G,≤ 0.5
13,C4G A21C G39C A42U G48C,≤ 0.5
14,C4G A15G G23A C34G,0.538
15,C4G C5A U19A C24G C29G,≤ 0.5
16,C4A U32G A45G C49U A70U,≤ 0.5
17,C4G C5U C49A A70C,0.529
18,C4G A21G,0.997
19,C4G A21U,0.696
20,C4G A21C G23C A36U A57U C60G G68C,≤ 0.5
21,C4G C11U U19A U32A A37U U64C,≤ 0.5
22,C4G A45U A70C,0.808
23,C4A U16G C24U G48A,0.643
